Holding throughout (type): functional, cell-based
One test has as its system NCI/ADR-RES. Put plainly: Cytotoxicity against human NCI/ADR-RES cells. In short, it runs like this: (§1)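 Human tumour cell lines (A549 lung adenocarcinoma, PANC-1 pancreatic, NCI/ADR-RES […], formerly MCF-7/ADR) obtained from ATCC. In vitro proliferation inhibition run by a previously described protocol. Each sample assayed at least three times to derive the final IC50.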

The test system of the next test is A549. The experiment in a line: Cytotoxicity against human A549 cells. In short, it runs like this:
as §1

For a further test, the system named is PANC-1. The experiment in a line: Cytotoxicity against human PANC1 cells. In a few lines:
as §1

`C=C(CCC(C)C)COC(=O)[C@H](O)C/C=C\C[C@@H]1O[C@@H]2/C=C/C/C=C/C(C)=C\[C@H]3O[C@@H](C/C=C/C=C/C(=O)O[C@H](C2)[C@@]1(C)CO)C[C@H](O)[C@H]3C` [LASONOLIDE A]: the values for the IC50 in the test on NCI/ADR-RES, with A549 and in the test on PANC-1 were 490 nM, 8.6 nM and 89 nM, respectively.
With `C=C(COC(=O)[C@H](O)C/C=C\C[C@@H]1O[C@@H]2/C=C/C/C=C/C(C)=C\[C@H]3O[C@@H](C/C=C/C=C/C(=O)O[C@H](C2)[C@@]1(C)CO)C[C@H](O)[C@H]3C)C(O)CC(C)C` (stereo partly drawn) [LASONOLIDE C], the IC50 (commonly the point on the concentration scale where inhibition reaches its midpoint) with NCI/ADR-RES stood at 1120 nM; with A549 it was 130 nM; in the test on PANC-1, 380 nM.
`CC1=C/[C@H]2O[C@@H](C/C=C/C=C/C(=O)O[C@@H]3C[C@@H](/C=C/C\C=C\1)O[C@@H](C/C=C\CCO)[C@]3(C)CO)C[C@H](O)[C@H]2C` [LASONOLIDE D]: the IC50 with NCI/ADR-RES was above 9000 nM; in the test on A549, 4500 nM; in the test with PANC-1, 4890 nM.
For `CCOC(=O)[C@H](O)C/C=C\C[C@@H]1O[C@@H]2/C=C/C/C=C/C(C)=C\[C@H]3O[C@@H](C/C=C/C=C/C(=O)O[C@H](C2)[C@@]1(C)CO)C[C@H](O)[C@H]3C` [LASONOLIDE E], in that order: above 8000 nM, 310 nM and 570 nM.
As to `C=C(COC(=O)[C@H](O)C/C=C\C[C@@H]1O[C@@H]2/C=C/C/C=C/C(C)=C\[C@H]3O[C@@H](C/C=C/C=C/C(=O)O[C@H](C2)[C@@]1(C)COC(=O)CCCCCCCCCCC)C[C@H](O)[C@H]3C)C(O)CC(C)C` (stereo partly drawn) [LASONOLIDE G], the half-maximal inhibitory concentration (IC50) in the test with NCI/ADR-RES, in the test on A549 and with PANC-1 was above 6000 nM throughout.
Consider `CC1=C/[C@H]2O[C@@H](C/C=C/C=C/C(=O)O[C@@H]3C[C@@H](/C=C/C\C=C\1)O[C@@H](C/C=C\C[C@@H](O)C(=O)O)[C@]3(C)CO)C[C@H](O)[C@H]2C` [LASONOLIDES F], for which the IC50 was above 9000 nM with NCI/ADR-RES, above 9000 nM in the test on A549 and 15600 nM in the test with PANC-1.

These data come from ChEMBL document CHEMBL1148202, “Lasonolides C-g, five new lasonolide compounds from the sponge Forcepia sp” (J Nat Prod, 2004).
